Laboratory results: PubChem BioAssay AID1515 (The Scripps Research Institute Molecular Screening Center, 2009)
About 440 (0.2%) of roughly 220,000 compounds were called active. The sample holds actives, similar compounds and a random draw of the others, so the mix is not that of the screen.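 How the source made its calls: active means inhibition above the campaign mean of all tested compounds plus 3 SD (cut at about 14% in these data); inactive means the rest.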

These compounds were tested against Serine hydrolase RBBP9 (Homo sapiens) (UniProt O75884) (assay: human RBBP9 inhibitors, primary screen, biochemical, fluorescence polarization, FP-Rh probe, HTS (AID 1515;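 further: plate controls were DMSO wells with RBBP9 for no effect and wells lacking RBBP9 protein for full effect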)). Details: recombinant RBBP9, FP-Rh probe fluorescence polarization; at 7.94 µM; active compounds read high.
Serine hydrolase RBBP9 (Homo sapiens), sequence (O75884 whole entry, looked up): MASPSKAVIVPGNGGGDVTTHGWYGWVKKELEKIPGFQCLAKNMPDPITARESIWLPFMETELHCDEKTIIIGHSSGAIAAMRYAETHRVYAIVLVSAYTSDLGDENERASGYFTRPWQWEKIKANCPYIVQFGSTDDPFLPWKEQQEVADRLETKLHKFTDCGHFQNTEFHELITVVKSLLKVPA
How it was run: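 Test system: recombinant human RBBP9. Quantity: 2.5 µM RBBP9 dispensing solution, before mixing. Detection: FP readout at 525/598 nm. Reagent: Serine-hydrolase probe FP-Rh, 375 nM pre-mixing. Measure: % inhibition. Control set: DMSO-treated enzyme wells and wells lacking RBBP9. Buffer or medium: Tris-NaCl-Pluronic buffer, pH 8.0. Times: preincubation 30 min plus labeling 45 min at 25 °C.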

inhibition, inactive:
CCN1CCc2nc(NC(=O)c3cc(F)c(F)cc3Cl)sc2C1 -0.19%
COc1cc2c(cc1OC)CC1(CCCCC1)N=C2 -7.64%
Cc1ccc(C(=O)COC(=O)CCN2C(=O)C3C4CC(C(Br)C4Br)C3C2=O)cc1 (configuration not stated) -2.32%
O=C(CSCc1ccccc1)N1CCc2ccccc21 -3.54%
CCOc1ccccc1N(CC(=O)NC1CCCCC1)C(=O)CCCC(=O)Nc1ccccn1 -3.56%
CC(C)N(Cc1nc(-c2ccc3c(c2)OCO3)no1)CC1CCC(=O)N1 (configuration not stated) -10.1%
COc1ccccc1P(=O)(c1ccccc1)c1ccccc1NC(C)=O (configuration not stated) 4.53%
Cc1ccc(C(C(=O)NC2CCCC2)N(Cc2ccco2)C(=O)CCC(=O)Nc2ccccn2)cc1 (configuration not stated) -4.24%
CC(C)(C)C1CCC(OC(=O)CCC(=O)Nc2ccccc2)CC1 (configuration not stated) -0.76%
O=C(O)CCS(=O)(=O)c1ccc(-c2ccccc2)cc1 -1.5%
COc1ccc([C@H]2[C@H](C(C)=O)N3N=Cc4ccccc4C3C23C(=O)OC(C)(C)OC3=O)cc1 (some centres not stated) 0.49%
Cc1cccc(C)c1Nc1c(-c2ccccc2O)nc2ncccn12 4.64%
CCS(=O)(=O)c1ccc(O)c(NC(=O)COc2ccc(Cl)cc2)c1 -5.54%
CC1=CC(C)(C)N(C(=O)CSc2nnc(-c3ccccc3)o2)c2ccc(C)cc21 -8.58%
COc1cccc(-c2nn(-c3ccccc3)cc2/C=C(\C#N)C(=O)NCCCn2ccnc2)c1 -15%
CC(C)(C)C(=O)NC(NC(=S)Nc1ccc(S(N)(=O)=O)cc1)C(Cl)(Cl)Cl (configuration not stated) -7.24%
O=C(CCC1CCCN(Cc2ccc(O)c(Cl)c2)C1)NCc1ccccc1F (configuration not stated) -3.09%
CCCCCc1nnc(NC(=O)c2ccc(=O)n(C)n2)s1 -7.4%
Cc1c(NC(=O)CCC2CCCCC2)cc(C(=O)N2CCOCC2)cc1[N+](=O)[O-] 7.08%
CC(C)c1ccc(NC(=S)NNc2ccc(Cl)c(C(=O)O)c2)cc1 -0.79%
COc1ccc(C(=O)CSc2nnc(-c3ccco3)o2)cc1 -6.2%
Oc1cccc2ccc(/C=C/c3ccc(Br)s3)nc12 -6.67%
Cc1ccc(C)c(Cn2cnc3c(oc4ccccc43)c2=O)c1 -1.77%
COc1ccc(N2C(=O)C3CCCN3C2c2cccc(OC)c2)cc1 (configuration not stated) -6.79%
Cc1cc(NC(=O)CSc2nccn2-c2ccc([N+](=O)[O-])cc2)no1 -5.53%
COc1ccc(-c2noc(CN(C)S(=O)(=O)c3ccc(C)cc3)n2)cc1 -9.12%
COc1ccc(C(C[N+](=O)[O-])n2nc(C)cc2C)cc1 (configuration not stated) -13.8%
CC(C)c1ccc2c(c1)c(SC(C)(C)C)c(CC(C)(C)C(=O)O)n2Cc1ccc(Cl)cc1 5.23%
CCC(C)c1ccc(NC(=S)NCc2ccccn2)cc1 (configuration not stated) -8.32%
Cc1ccc(CN2CCN(Cc3ccccc3-c3ccco3)CC2CCO)o1 (configuration not stated) -3.63%
CN1CCN(C(c2cc3cc4c(cc3[nH]c2=O)OCCO4)c2nnnn2C2CCCC2)CC1 (configuration not stated) -9.4%
CC(C)C(=O)Nc1ccc(C(=O)NNC(=O)c2cccs2)cc1 3.67%
N#Cc1c(NC(=O)C2CC(Cl)=CCC2C(=O)O)sc2c1CCCCC2 (configuration not stated) -6.51%
COC(=O)c1cc(NC2c3ccccc3C(=O)N2c2ccc(Cl)cn2)cc(C(=O)OC)c1 (configuration not stated) 2.1%
CC(NCc1nc2ccccc2n1C)C12CC3CC(CC(C3)C1)C2 (configuration not stated) 1.94%
C=CCN(CC=C)CCOc1ccccc1[N+](=O)[O-] -6.95%
Cc1cccc(C)c1NC(=O)C1CCCN1C(=O)OC(C)(C)C (configuration not stated) -5.32%
C[N+](C)(C)CCOP(=O)([O-])OC[C@H](O)CO 0.46%
CCNC(=S)N1CCC(c2nc3cc(C)c(C)cc3[nH]2)CC1 -6.72%
COc1cc2c3c(c1)/C(=C1/SC(=S)NC1=O)C(=O)N3C(C)(C)C=C2C -0.69%

inhibition, active:
CC1=NOC(=O)/C1=C\c1ccccc1 15.4%
CCOc1ccc2[nH]c(=O)c(C(c3nnnn3CCOC)N3CCOCC3)cc2c1 (configuration not stated) 15.5%
COCCN(Cc1nc(-c2ccc(C(F)(F)F)cc2)no1)C(C)C 15%
COc1cccc(NC(=O)c2ccc3c(SCC(=O)O)c4c(nc3c2)CCCC4)c1 14.3%
CCC(=O)N1CCCc2ccccc21 16.1%
O=C1C=CC(=O)N1c1ccc(N2CCCCC2)cc1 14.7%
Oc1ccc(N=Cc2sc3ccccc3c2Cl)cc1 15.9%
